According to ChEMBL document CHEMBL3808372, “Identification of quinones as novel PIM1 kinase inhibitors” (Bioorg Med Chem Lett, 2016):

Experiments:
[1] = target: Serine/threonine-protein kinase pim-2 (Homo sapiens) (UniProt Q9P1W9); test: Inhibition of human PIM2 (1 to 291 amino acid residues) expressed in bacterial system assessed as enzyme activity at 10 uM by KINOMEScan assay; set-up: scale not given: the % may be the effect or the level left
Procedure, shortened: (§1)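 Single-concentration competition binding screen (KINOMEscan) across a 100-kinase panel at 10 μM. Primary binding read-out is reported as % of control: (test signal − positive-control signal)/(negative-control signal − positive-control signal) × 100. Lower values indicate stronger binding.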

[2] = target: Tyrosine-protein kinase receptor UFO (Homo sapiens) (UniProt P30530); test: Inhibition of human AXL (497 to 821 amino acid residues) assessed as enzyme activity at 10 uM by KINOMEScan assay expressed in bacterial system assessed as enzyme activity at 10 uM by KINOMEScan assay; set-up: scale not given: the % may be the effect or the level left
Procedure, shortened: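 Commercial KINOMEscan binding screen across a 100-kinase panel, test compound at 10 μM. Primary-screen binding interactions reported as % Ctrl = (test compound signal − positive control signal)/(negative control signal − positive control signal) × 100. Lower values indicate stronger hits.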

[3] = target: Tyrosine-protein kinase JAK2 (Homo sapiens) (UniProt O60674); test: Inhibition of human JAK2 JH1 catalytic domain (829 to 1132 amino acid residues) assessed as enzyme activity at 10 uM by KINOMEScan assay; set-up: scale not given: the % may be the effect or the level left
Procedure, shortened: (§2)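 Competition binding screen on a 100-kinase KINOMEscan panel, compound tested at a single 10 μM concentration. Primary binding read-out expressed as % Ctrl = (test compound signal − positive control signal)/(negative control signal − positive control signal) × 100, with lower values meaning stronger binding.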

[4] = target: Vascular endothelial growth factor receptor 2 (Homo sapiens) (UniProt P35968); test: Inhibition of human VEGFR2 (787 to 1253 amino acid residues) assessed as enzyme activity at 10 uM by KINOMEScan assay; set-up: scale not given: the % may be the effect or the level left
Procedure, shortened: (§3)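 Commercial KINOMEscan binding panel of 100 kinases, test compound at 10 μM. Results are primary-screen binding interactions expressed as % Ctrl = (test compound signal − positive control signal)/(negative control signal − positive control signal) × 100. Lower % Ctrl means stronger binding.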

[5] = target: Mitogen-activated protein kinase kinase kinase 9 (Homo sapiens) (UniProt P80192); test: Inhibition of human MLK1 (88 to 426 amino acid residues) expressed in bacterial system assessed as enzyme activity at 10 uM by KINOMEScan assay; set-up: scale not given: the % may be the effect or the level left; procedure, shortened: as §2
[6] = target: 3-phosphoinositide-dependent protein kinase 1 (Homo sapiens) (UniProt O15530); test: Inhibition of full length human PDPK1 expressed in bacterial system assessed as enzyme activity at 10 uM by KINOMEScan assay; set-up: scale not given: the % may be the effect or the level left; procedure, shortened: as §2
[7] = target: Phosphatidylinositol 4,5-bisphosphate 3-kinase catalytic subunit alpha isoform (Homo sapiens) (UniProt P42336); test: Inhibition of human PIK3CA (108 to 1068 amino acid residues) assessed as enzyme activity at 10 uM by KINOMEScan assay; set-up: scale not given: the % may be the effect or the level left; procedure, shortened: as §1
[8] = target: Serine/threonine-protein kinase RIO2 (Homo sapiens) (UniProt Q9BVS4); test: Inhibition of human RIOK2 (1 to 313 amino acid residues) assessed as enzyme activity at 10 uM by KINOMEScan assay; set-up: scale not given: the % may be the effect or the level left; procedure, shortened: as §3
[9] = target: Epidermal growth factor receptor (Homo sapiens) (UniProt P00533); test: Inhibition of human EGFR (669 to 1011 amino acid residues) assessed as enzyme activity at 10 uM by KINOMEScan assay expressed in bacterial system assessed as enzyme activity at 10 uM by KINOMEScan assay; set-up: scale not given: the % may be the effect or the level left; procedure, shortened: as §3
[10] = target: Casein kinase I isoform delta (Homo sapiens) (UniProt P48730); test: Inhibition of full length human CSNK1D expressed in bacterial system assessed as enzyme activity at 10 uM by KINOMEScan assay system assessed as enzyme activity at 10 uM by KINOMEScan assay; set-up: scale not given: the % may be the effect or the level left; procedure, shortened: as §2
[11] = target: RAC-beta serine/threonine-protein kinase (Homo sapiens) (UniProt P31751); test: Inhibition of human Akt2 expressed in bacterial system assessed as enzyme activity at 10 uM by KINOMEScan assay; set-up: scale not given: the % may be the effect or the level left; procedure, shortened: as §3
[12] = target: Cyclin-dependent kinase 11B (Homo sapiens) (UniProt P21127); test: Inhibition of human CDK11 (1 to 360 amino acid residues) assessed as enzyme activity at 10 uM by KINOMEScan assay expressed in bacterial system assessed as enzyme activity at 10 uM by KINOMEScan assay; set-up: scale not given: the % may be the effect or the level left; procedure, shortened: as §3
[13] = target: Serine/threonine-protein kinase 32C (Homo sapiens) (UniProt Q86UX6); test: Inhibition of human YANK3 (68 to 486 amino acid residues) expressed in bacterial system assessed as enzyme activity at 10 uM by KINOMEScan assay; set-up: scale not given: the % may be the effect or the level left; procedure, shortened: as §1
[14] = target: Mast/stem cell growth factor receptor Kit (Homo sapiens) (UniProt P10721); test: Inhibition of human KIT (571 to 952 amino acid residues) expressed in bacterial system assessed as enzyme activity at 10 uM by KINOMEScan assay; set-up: scale not given: the % may be the effect or the level left; procedure, shortened: as §3
[15] = target: Insulin-like growth factor 1 receptor (Homo sapiens) (UniProt P08069); test: Inhibition of human IGF1R (972 to 1294 amino acid residues) assessed as enzyme activity at 10 uM by KINOMEScan assay expressed in bacterial system assessed as enzyme activity at 10 uM by KINOMEScan assay; set-up: scale not given: the % may be the effect or the level left; procedure, shortened: as §3
[16] = target: ALK tyrosine kinase receptor (Homo sapiens) (UniProt Q9UM73); test: Inhibition of human ALK (1088 to 1409 amino acid residues) assessed as enzyme activity at 10 uM by KINOMEScan assay; set-up: scale not given: the % may be the effect or the level left; procedure, shortened: as §3
[17] = target: T1, Serine/threonine-protein kinase pim-1 (Homo sapiens, UniProt P11309); test: Inhibition of human PIM1 (15 to 313 amino acid residues) expressed in bacterial system assessed as enzyme activity at 10 uM by KINOMEScan assay; set-up: scale not given: the % may be the effect or the level left; procedure, shortened: as §1
[18] = target: Receptor tyrosine-protein kinase erbB-4 (Homo sapiens) (UniProt Q15303); test: Inhibition of human ERBB4 (690 to 994 amino acid residues) assessed as enzyme activity at 10 uM by KINOMEScan assay expressed in bacterial system assessed as enzyme activity at 10 uM by KINOMEScan assay; set-up: scale not given: the % may be the effect or the level left; procedure, shortened: as §2
[19] = target: T1, Serine/threonine-protein kinase pim-1; test: Inhibition of recombinant human Pim1
[20] = target: Serine/threonine-protein kinase pim-3 (Homo sapiens) (UniProt Q86V86); test: Inhibition of human PIM3 (16 to 317 amino acid residues) expressed in bacterial system assessed as enzyme activity at 10 uM by KINOMEScan assay; set-up: scale not given: the % may be the effect or the level left; procedure, shortened: as §1
[21] = target: RAF proto-oncogene serine/threonine-protein kinase (Homo sapiens) (UniProt P04049); test: Inhibition of human RAF1 (330 to 640 amino acid residues) expressed in bacterial system assessed as enzyme activity at 10 uM by KINOMEScan assay; set-up: scale not given: the % may be the effect or the level left; procedure, shortened: as §3
[22] = system: Mast/stem cell growth factor receptor Kit (Homo sapiens), P10721 [D816V]; test: Inhibition of human KIT D816V mutant (571 to 952 amino acid residues) expressed in bacterial system assessed as enzyme activity at 10 uM by KINOMEScan assay; set-up: scale not given: the % may be the effect or the level left; procedure, shortened: as §3
[23] = target: Macrophage colony-stimulating factor 1 receptor (Homo sapiens) (UniProt P07333); test: Inhibition of human CSF1R (564 to 939 amino acid residues) assessed as enzyme activity at 10 uM by KINOMEScan assay expressed in bacterial system assessed as enzyme activity at 10 uM by KINOMEScan assay; set-up: scale not given: the % may be the effect or the level left; procedure, shortened: as §2

**Q.** With `O=C1C2=C(C(=O)c3c(O)ccc(O)c31)[C@@H](O)[C@@H](O)[C@@H](O)C2` as the molecule, how does the Activity [1] read?
**A.** Its Activity is 67%.

**Q.** And the Activity [2]?
**A.** Its Activity is 100%.

**Q.** And the Activity [3]?
**A.** Its Activity is 94%.

**Q.** And the Activity [4]?
**A.** Its Activity is 100%.

**Q.** What about the Activity [5] of the same molecule?
**A.** Its Activity is 99%.

**Q.** And the Activity [6]?
**A.** Its Activity is 87%.

**Q.** And the Activity [7]?
**A.** Its Activity is 99%.

**Q.** And the Activity [8]?
**A.** The Activity was 86%.

**Q.** And the Activity [9]?
**A.** The Activity was 88%.

**Q.** And the Activity [10]?
**A.** The Activity was 30%.

**Q.** What about the Activity [11] of the same molecule?
**A.** Its Activity is 100%.

**Q.** What about the Activity [12] of the same molecule?
**A.** Its Activity is 86%.

**Q.** What about the Activity [13] of the same molecule?
**A.** Its Activity is 89%.

**Q.** What about the Activity [14] of the same molecule?
**A.** The Activity was 76%.

**Q.** And the Activity [15]?
**A.** Its Activity is 100%.

**Q.** What about the Activity [16] of the same molecule?
**A.** The Activity was 100%.

**Q.** What about the Activity [17] of the same molecule?
**A.** Its Activity is 34%.

**Q.** What about the Activity [18] of the same molecule?
**A.** The Activity was 95%.

**Q.** And the IC50 [19]?
**A.** The IC50 was 19.2 µM.

**Q.** What about the Activity [20] of the same molecule?
**A.** The Activity was 36%.

**Q.** And the Activity [21]?
**A.** Its Activity is 100%.

**Q.** And the Activity [22]?
**A.** Its Activity is 100%.

**Q.** And the Activity [23]?
**A.** The Activity was 77%.
